Measurements gathered from unrelated publications.
Lines come from different studies, so protocols differ.
Cell line: HeLa
Read-out: cell growth or viability

CC[C@H](CC[C@@H](C)[C@H]1CC[C@H]2[C@@H]3CC=C4C[C@@H](O)CC[C@]4(C)[C@H]3CC[C@]12C)C(C)C — CC50 (MTT; 48 h): > 100 µg/mL
NC(=O)c1ncn([C@@H]2O[C@H](CO)[C@@H](O)[C@H]2O)n1 — CC50 (MTT): 115 µM
CCN(CC)CCCC(C)Nc1ccnc2cc(Cl)ccc12 (stereo not drawn) — CC50 (MTT; 48 h): > 100 µg/mL
c1cc(N2CCCC2)ccc1-c1cc2ncc(OCC3CCNCC3)nc2cc1-c1ccc(N2CCCC2)cc1 — EC50 (XTT; 7 days): > 30 µM
Nc1nc2c(ncn2COCCO)c(=O)[nH]1 — CC50 (MTT; 48 h): 355 µM
Fc1ccc(Oc2ccc(Nc3ccc4ncc(OCC5CCNCC5)nc4c3)cc2)cc1 — EC50 (XTT; 7 days): > 30 µM
CCn1c(=O)c(-c2cc[nH]n2)cc2c(C)nc(N)nc21 — CC50 (MTT): 13.6 µM
c1cc(-c2cc3ncc(OCC4CCNCC4)nc3cc2-c2cccc(N3CCCCC3)c2)cc(N2CCCCC2)c1 — EC50 (XTT; 7 days): 24.2 µM
CC(C)n1ncc2c(C(=O)NCC3(C)CNC3)cc(C3CC3)nc21 — viability (neutral red; 0.33 µM): 101%
